Measurements taken from ChEMBL document CHEMBL4196108, “5-Aroylindoles Act as Selective Histone Deacetylase 6 Inhibitors Ameliorating Alzheimer's Disease Phenotypes” (J Med Chem, 2018).
pIC50: −log10 of the molar value. The source made the active and inactive calls. The calls are words filed in the database; no cut-off is given here.

How the values were obtained:
Histone deacetylase 2 = Histone deacetylase 2 (Homo sapiens, UniProt Q92769); assay: Inhibition of human HDAC2 using RHKKAc peptide as substrate
Histone deacetylase 2, sequence (Q92769 whole entry): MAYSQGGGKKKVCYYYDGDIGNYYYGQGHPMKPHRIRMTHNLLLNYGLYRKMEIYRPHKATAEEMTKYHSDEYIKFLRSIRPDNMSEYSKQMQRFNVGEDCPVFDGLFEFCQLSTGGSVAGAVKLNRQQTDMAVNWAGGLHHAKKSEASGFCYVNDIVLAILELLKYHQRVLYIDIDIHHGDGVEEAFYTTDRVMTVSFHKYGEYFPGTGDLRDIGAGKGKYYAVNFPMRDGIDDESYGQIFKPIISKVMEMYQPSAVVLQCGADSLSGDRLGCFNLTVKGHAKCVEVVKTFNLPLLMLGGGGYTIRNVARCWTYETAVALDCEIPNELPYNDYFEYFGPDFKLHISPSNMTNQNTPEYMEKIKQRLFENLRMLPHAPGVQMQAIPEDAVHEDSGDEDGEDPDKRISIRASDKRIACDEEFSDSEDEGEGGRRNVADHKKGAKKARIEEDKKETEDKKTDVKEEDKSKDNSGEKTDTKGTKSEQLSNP

Homo sapiens [1] = species: Homo sapiens; assay: Selectivity index, ratio of IC50 for human HDAC2 to IC50 for human HDAC6
[2] = target: T1, Protein deacetylase HDAC6 (Mus musculus) (UniProt Q9Z2V5); assay: Inhibition of HDAC6 in mouse Neuro-2a cells transfected with pCAX FLAG APP and pRK5-EGFP-Tau P301L plasmids assessed as inhibition of Tau P301L mutant phosphorylation at Ser396 residue at 1 uM after 24 hrs by Western blot analysis; format: cell-based
T1 sequence (whole entry): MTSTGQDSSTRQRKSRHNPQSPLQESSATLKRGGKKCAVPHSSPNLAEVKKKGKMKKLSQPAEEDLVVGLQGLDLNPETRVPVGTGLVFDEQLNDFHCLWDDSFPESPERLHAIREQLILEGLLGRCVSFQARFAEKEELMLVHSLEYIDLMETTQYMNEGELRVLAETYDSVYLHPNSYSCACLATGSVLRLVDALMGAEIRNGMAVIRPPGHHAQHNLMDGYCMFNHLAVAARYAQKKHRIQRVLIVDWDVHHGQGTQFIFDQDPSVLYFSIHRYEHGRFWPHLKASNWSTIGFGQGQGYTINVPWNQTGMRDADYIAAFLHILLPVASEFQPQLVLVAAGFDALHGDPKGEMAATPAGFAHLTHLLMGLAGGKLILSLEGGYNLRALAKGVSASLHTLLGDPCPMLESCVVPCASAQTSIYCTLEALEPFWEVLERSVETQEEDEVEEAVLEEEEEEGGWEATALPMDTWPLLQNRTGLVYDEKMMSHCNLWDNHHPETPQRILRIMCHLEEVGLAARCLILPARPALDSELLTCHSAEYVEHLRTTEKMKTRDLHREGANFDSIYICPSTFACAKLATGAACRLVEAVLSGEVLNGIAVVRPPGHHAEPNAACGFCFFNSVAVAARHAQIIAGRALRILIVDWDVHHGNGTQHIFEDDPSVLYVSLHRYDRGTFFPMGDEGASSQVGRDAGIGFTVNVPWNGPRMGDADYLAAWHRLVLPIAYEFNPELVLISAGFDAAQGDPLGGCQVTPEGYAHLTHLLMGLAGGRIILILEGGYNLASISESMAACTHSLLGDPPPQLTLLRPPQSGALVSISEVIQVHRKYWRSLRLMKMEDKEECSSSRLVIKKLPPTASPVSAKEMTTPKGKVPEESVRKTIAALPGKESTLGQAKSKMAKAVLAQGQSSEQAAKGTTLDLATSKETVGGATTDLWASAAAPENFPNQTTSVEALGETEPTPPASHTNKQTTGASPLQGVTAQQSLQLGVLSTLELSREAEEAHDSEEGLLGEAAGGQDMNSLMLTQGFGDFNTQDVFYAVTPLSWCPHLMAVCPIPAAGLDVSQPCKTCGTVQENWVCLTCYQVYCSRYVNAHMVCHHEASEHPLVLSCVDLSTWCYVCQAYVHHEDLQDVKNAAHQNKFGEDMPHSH
How it was run: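 SH-SY5Y or Neuro-2a cells cotransfected 24 h with pCAX APP695 and pRK5-EGFP-Tau P301L, then treated 24 h at 1 µM. 20 µg lysate protein immunoblotted for APP and phospho-tau Ser396/Ser404. Mean ± STD of three independent experiments; Student's t-test.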

Histone deacetylase 3 = Histone deacetylase 3 (Homo sapiens, UniProt O15379)
Histone deacetylase 3, sequence (O15379 whole entry): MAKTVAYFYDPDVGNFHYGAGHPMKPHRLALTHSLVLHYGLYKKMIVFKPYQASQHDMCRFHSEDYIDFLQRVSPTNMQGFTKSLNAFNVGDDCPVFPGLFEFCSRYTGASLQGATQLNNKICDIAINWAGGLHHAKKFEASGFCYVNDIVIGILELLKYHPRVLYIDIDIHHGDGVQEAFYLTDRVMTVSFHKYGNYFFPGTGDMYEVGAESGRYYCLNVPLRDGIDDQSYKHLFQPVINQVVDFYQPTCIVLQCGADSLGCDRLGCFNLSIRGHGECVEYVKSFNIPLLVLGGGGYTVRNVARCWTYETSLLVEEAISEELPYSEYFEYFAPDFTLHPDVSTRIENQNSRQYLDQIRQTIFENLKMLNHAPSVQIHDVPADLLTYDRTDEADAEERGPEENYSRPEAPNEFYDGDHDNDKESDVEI

[3] = target: T2, Polyamine deacetylase HDAC10 (Homo sapiens, UniProt Q969S8); assay: Inhibition of human HDAC10 using RHKKAc peptide as substrate
T2 sequence (Q969S8 whole entry): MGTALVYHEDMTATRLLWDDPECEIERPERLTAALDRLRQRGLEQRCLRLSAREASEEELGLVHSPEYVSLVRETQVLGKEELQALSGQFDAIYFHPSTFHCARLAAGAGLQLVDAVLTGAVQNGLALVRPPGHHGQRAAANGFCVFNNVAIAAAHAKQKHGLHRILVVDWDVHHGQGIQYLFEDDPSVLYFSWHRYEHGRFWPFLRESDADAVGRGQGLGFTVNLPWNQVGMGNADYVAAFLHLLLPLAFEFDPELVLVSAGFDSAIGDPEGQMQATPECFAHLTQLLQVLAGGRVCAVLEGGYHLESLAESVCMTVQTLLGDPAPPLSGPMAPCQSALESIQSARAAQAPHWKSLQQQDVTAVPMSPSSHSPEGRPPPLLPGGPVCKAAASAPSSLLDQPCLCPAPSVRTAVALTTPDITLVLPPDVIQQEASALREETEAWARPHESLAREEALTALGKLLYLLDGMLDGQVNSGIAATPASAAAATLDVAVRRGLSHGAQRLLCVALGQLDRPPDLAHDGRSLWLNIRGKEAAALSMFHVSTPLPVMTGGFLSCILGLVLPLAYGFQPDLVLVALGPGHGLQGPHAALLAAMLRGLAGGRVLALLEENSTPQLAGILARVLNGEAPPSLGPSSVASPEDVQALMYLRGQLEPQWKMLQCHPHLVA

Homo sapiens [4] = species: Homo sapiens; assay: Selectivity index, ratio of IC50 for human HDAC3 to IC50 for human HDAC6
Homo sapiens [5] = species: Homo sapiens; assay: Selectivity index, ratio of IC50 for human HDAC10 to IC50 for human HDAC6
Homo sapiens [6] = species: Homo sapiens; assay: Selectivity index, ratio of IC50 for human HDAC1 to IC50 for human HDAC6
Histone deacetylase 8 = target: T3, Histone deacetylase 8 (Homo sapiens, UniProt Q9BY41); assay: Inhibition of human HDAC8 using RHKAcKAc peptide as substrate
T3 sequence (Q9BY41 whole entry): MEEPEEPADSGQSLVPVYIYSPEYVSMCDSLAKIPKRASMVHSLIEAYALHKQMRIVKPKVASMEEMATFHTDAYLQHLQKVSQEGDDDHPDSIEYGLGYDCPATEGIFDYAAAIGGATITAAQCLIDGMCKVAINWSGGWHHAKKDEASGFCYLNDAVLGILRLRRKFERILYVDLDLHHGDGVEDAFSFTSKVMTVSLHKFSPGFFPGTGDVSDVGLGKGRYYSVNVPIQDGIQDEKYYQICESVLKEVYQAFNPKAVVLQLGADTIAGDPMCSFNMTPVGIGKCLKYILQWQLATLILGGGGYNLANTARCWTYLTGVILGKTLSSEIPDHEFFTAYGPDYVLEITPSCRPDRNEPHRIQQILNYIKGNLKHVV

Histone deacetylase 1 = Histone deacetylase 1 (Homo sapiens, UniProt Q13547); assay: Inhibition of human HDAC1 using RHKKAc peptide as substrate
Histone deacetylase 1, sequence (Q13547 whole entry): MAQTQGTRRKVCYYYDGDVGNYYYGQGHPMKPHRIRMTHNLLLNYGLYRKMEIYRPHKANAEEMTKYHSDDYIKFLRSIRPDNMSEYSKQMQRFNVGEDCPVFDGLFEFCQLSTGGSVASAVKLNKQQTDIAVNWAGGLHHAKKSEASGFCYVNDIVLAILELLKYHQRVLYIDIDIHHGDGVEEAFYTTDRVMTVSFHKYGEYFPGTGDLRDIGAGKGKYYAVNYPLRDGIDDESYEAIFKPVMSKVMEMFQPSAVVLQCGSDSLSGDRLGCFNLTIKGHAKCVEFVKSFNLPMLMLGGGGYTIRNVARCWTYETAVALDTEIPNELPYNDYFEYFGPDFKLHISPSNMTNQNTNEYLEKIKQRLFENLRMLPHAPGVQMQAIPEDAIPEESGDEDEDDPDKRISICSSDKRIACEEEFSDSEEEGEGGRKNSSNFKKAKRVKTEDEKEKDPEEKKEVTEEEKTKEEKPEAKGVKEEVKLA

Homo sapiens [7] = species: Homo sapiens; assay: Selectivity index, ratio of IC50 for human HDAC8 to IC50 for human HDAC6

Row | pIC50 (Histone deacetylase 2) | Ratio IC50 (Homo sapiens [1]) | inhibition [2] | pIC50 (Histone deacetylase 3) | pIC50 [3] | Ratio IC50 (Homo sapiens [4]) | Ratio IC50 (Homo sapiens [5]) | Ratio IC50 (Homo sapiens [6]) | pIC50 (Histone deacetylase 8) | pIC50 (Histone deacetylase 1) | Ratio IC50 (Homo sapiens [7]) | Compound
1 | 5.29 | 552 | Active | 5.36 | < 4.00 | 476 | > 10800 | 357 | 5.91 | 5.48 | 134 | O=C(NO)c1ccc(Cn2ccc3cc(C(=O)c4ccc(F)cc4)ccc32)cc1
2 | 5.68 | 312 | Active | 5.18 | < 4.00 | 984 | > 14900 | 710 | 5.97 | 5.32 | 158 | O=C(NO)c1ccc(Cn2ccc3cc(C(=O)c4ccc(Cl)cc4)ccc32)cc1

Row | Compound | pIC50 (Histone deacetylase 2) | Ratio IC50 (Homo sapiens [1]) | inhibition [2] | pIC50 (Histone deacetylase 3) | pIC50 [3] | Ratio IC50 (Homo sapiens [4]) | Ratio IC50 (Homo sapiens [5]) | Ratio IC50 (Homo sapiens [6]) | pIC50 (Histone deacetylase 8) | pIC50 (Histone deacetylase 1) | Ratio IC50 (Homo sapiens [7])
3 | COc1ccc(C(=O)c2ccc3c(ccn3Cc3ccc(C(=O)NO)cc3)c2)cc1 | 6.25 | 145 | Active | 5.38 | 4.22 | 1060 | 15300 | 559 | 6.19 | 5.66 | 165
